The results in this text go back to ChEMBL document CHEMBL4138261, “SAR Studies of Indole-5-propanoic Acid Derivatives To Develop Novel GPR40 Agonists” (ACS Med Chem Lett, 2017).

For data set [1], the target named is T1, Peroxisome proliferator-activated receptor gamma (Homo sapiens) (UniProt P37231).
T1 sequence (whole entry): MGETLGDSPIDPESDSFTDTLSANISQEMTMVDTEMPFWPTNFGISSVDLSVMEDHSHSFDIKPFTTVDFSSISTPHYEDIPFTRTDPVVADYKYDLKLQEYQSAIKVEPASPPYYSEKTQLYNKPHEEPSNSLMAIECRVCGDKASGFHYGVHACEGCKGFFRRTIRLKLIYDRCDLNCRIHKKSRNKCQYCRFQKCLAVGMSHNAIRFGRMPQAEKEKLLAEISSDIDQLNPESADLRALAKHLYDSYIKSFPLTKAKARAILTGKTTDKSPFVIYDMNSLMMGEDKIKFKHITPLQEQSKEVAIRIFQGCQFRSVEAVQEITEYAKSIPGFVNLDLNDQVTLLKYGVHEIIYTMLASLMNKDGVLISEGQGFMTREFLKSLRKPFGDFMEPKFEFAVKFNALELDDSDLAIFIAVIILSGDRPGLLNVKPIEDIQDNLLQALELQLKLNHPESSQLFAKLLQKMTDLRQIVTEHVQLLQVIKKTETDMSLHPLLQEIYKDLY
Briefly: Transactivation of human PPARgamma expressed in CHO cells at 10 uM after 24 hrs by luciferase reporter gene assay relative to rosiglitazone. It is filed as cell-based. An outline of the steps: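 Luciferase reporter transactivation assay for PPARγ; compounds tested at 10 μM; activity expressed as percent of 1 μM rosiglitazone; no activity defined as >25 μM.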
A general note: In a reporter assay the amount or activity of a reporter protein is the signal.

A short description of data set [2]: Intrinsic clearance in CD-1 mouse liver microsomes at 1 uM after 30 mins in presence of NADPH by UPLC-MS analysis. It is filed as ADME, microsome. As to conditions: 0.5 h. An outline of the steps: (§1)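 Liver microsomal stability; intrinsic clearance reported in μL/min/mg.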
On the technique in general: Microsomes from liver hold many membrane-bound enzymes, among them those of drug oxidation.

Data set [3] can be described thus: Intrinsic clearance in human liver microsomes at 1 uM after 30 mins in presence of NADPH by UPLC-MS analysis. It is filed as ADME, microsome. Particulars: 0.5 h. The essentials:
as §1

The target in data set [4] is Free fatty acid receptor 1 (Homo sapiens, UniProt O14842). Briefly: Agonist activity at human GPR40 expressed in CHO cells after 24 hrs by NFAT-luciferase reporter gene assay. It is filed as functional, cell-based.
The target of data set [5] is Free fatty acid receptor 1 (Mus musculus) (UniProt Q76JU9). Briefly: Agonist activity at GPR40 in mouse MIN6 cells assessed as increase in 17 mM glucose-stimulated insulin secretion at 1 and 10 uM after 2 hrs by ELISA relative to glucose. It is filed as functional, cell-based. The essentials: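 GSIS in MIN6 insulinoma cells stimulated with 17 mM glucose; insulin secretion compared with 17 mM glucose alone by Student's test (*p ≤ 0.05, **p ≤ 0.025, ***p ≤ 0.01).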
(In general: ELISA stands for enzyme-linked immunosorbent assay.)

Data set [6] concerns the target T2, Peroxisome proliferator-activated receptor gamma (Homo sapiens, UniProt P37231).
T2 sequence (P37231 whole entry): T1 sequence (whole entry)
The experiment in a line: Transactivation of human PPARgamma expressed in CHO cells after 24 hrs by luciferase reporter gene assay. It is filed as cell-based.

The source made the active and inactive calls.

Chain of Free fatty acid receptor 1 (Mus musculus) (Q76JU9 whole entry): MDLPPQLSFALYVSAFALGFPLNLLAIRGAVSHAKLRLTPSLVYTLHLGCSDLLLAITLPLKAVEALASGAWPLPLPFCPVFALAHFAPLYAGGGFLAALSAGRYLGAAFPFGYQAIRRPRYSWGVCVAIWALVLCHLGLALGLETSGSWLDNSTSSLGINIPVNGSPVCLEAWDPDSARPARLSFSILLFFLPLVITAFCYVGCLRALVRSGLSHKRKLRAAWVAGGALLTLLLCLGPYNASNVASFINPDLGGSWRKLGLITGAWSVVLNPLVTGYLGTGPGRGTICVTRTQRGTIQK
Chain of Free fatty acid receptor 1 (O14842 whole entry): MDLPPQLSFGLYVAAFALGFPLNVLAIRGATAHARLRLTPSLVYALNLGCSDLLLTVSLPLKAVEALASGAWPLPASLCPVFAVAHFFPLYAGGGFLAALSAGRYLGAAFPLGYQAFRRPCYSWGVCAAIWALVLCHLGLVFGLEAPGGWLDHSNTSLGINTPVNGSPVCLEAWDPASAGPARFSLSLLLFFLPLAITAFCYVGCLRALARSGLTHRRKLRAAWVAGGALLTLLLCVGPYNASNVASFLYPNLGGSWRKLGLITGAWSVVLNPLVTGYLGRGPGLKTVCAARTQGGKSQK

Take `O=C(O)CCc1ccc2[nH]c(-c3ccccc3Cl)cc2c1`: the Activity in data set [1] worked out at 1%. In addition, the CLH in data set [2] was found to be 14.3 µL/min; in data set [3], 9.2 µL/min. Also, in data set [4], the EC50 (commonly the concentration giving half of the maximal effect) fell in the range of 0.0546 to 0.0586 µM. For the same compound, the fold change (FC) in data set [5] is 1.4.

For the compound `CCc1ccccc1-c1cc2cc(CCC(=O)O)ccc2[nH]1`, the Activity in data set [1] amounted to 7%. Further, the EC50 in data set [4] came out at 1.8 µM.

`Cc1cccc(-c2cc3cc(CCC(=O)O)ccc3[nH]2)c1` yielded an Activity in data set [1] of 8%. In data set [4], this compound gave an EC50 of more than 25 µM.

In turn, `O=C(O)CCc1ccc2[nH]c(-c3cccc(Br)c3)cc2c1` came in with an Activity in data set [1] of 56%. Further, the values for the EC50 in data set [6] and in data set [4] were 236 µM and 1.8 µM, respectively.

Take `COc1ccc(-c2cc3cc(CCC(=O)O)ccc3[nH]2)cc1`: the Activity in data set [1] came to 5%. Moreover, the EC50 in data set [4] is more than 25 µM.

Regarding `O=C(O)CCc1ccc(NCc2cccc(Oc3ccccc3)c2)cc1` [GW9508], a half-maximal effect in data set [4] (EC50) was put at 0.05 µM.

In data set [1], `COc1ccccc1-c1cc2cc(CCC(=O)O)ccc2[nH]1` returned an Activity of 0%. Besides, the EC50 in data set [4] was more than 25 µM.

`Cn1c(-c2ccccc2Br)cc2cc(CCC(=O)O)ccc21` gave an EC50 in data set [4] of more than 10 µM.

Regarding `Cn1c(-c2ccc(Cl)cc2)cc2cc(CCC(=O)O)ccc21`, the EC50 in data set [4] was more than 10 µM.

In data set [1], `O=C(O)CCc1ccc2[nH]c(-c3ccccc3F)cc2c1` came in with an Activity of 3%. In data set [4], this compound yielded an EC50 of 1.21 µM.

For the compound `O=C(O)CCc1ccc2[nH]c(-c3ccccc3)cc2c1`, in data set [1], the Activity stood at 14%. In data set [4], this compound registered an EC50 of more than 25 µM. Further, in data set [5], the outcome was inactive.

`Cn1c(-c2cccc(Cl)c2)cc2cc(CCC(=O)O)ccc21` showed an EC50 in data set [4] of more than 10 µM.

`O=C(O)CCc1ccc2[nH]c(-c3ccccc3C(F)(F)F)cc2c1` showed an Activity in data set [1] of 8%. Further, the response in data set [4] was half-maximal at 1.31 µM (EC50).

With `Cc1cc(OCCCS(C)(=O)=O)cc(C)c1-c1cccc(COc2ccc3c(c2)OC[C@H]3CC(=O)O)c1`, in data set [5], the fold change (FC) came out at 1.7.

In data set [1], `O=C(O)CCc1ccc2[nH]c(-c3ccccc3OC(F)(F)F)cc2c1` came in with an Activity of 2%. Moreover, in data set [4], a half-maximal effect (EC50) was put at 1.02 µM.

In turn, `COc1cccc(-c2cc3cc(CCC(=O)O)ccc3[nH]2)c1` showed an Activity in data set [1] of 5%. The same compound gave an EC50 in data set [4] of more than 25 µM.

The compound `O=C(O)CCc1ccc2[nH]c(-c3ccc(Cl)cc3)cc2c1` returned an Activity in data set [1] of 1%. This compound showed an EC50 in data set [4] of 0.778 µM.

Regarding `Cc1ccccc1-c1cc2cc(CCC(=O)O)ccc2[nH]1`, the Activity in data set [1] was 4%. The compound further gave an EC50 in data set [4] of 0.447 µM.

For `Cc1ncccc1-c1cc2cc(CCC(=O)O)ccc2[nH]1`, the Activity in data set [1] was 64%. The EC50 in data set [6] was 56.9 µM; in data set [4], more than 25 µM.

In data set [1], `CC(C)c1ccccc1-c1cc2cc(CCC(=O)O)ccc2[nH]1` displayed an Activity of 2%. The concentration giving a half-maximal response (EC50) in data set [4] was more than 25 µM.

The compound `O=C(O)CCc1ccc2[nH]c(-c3ccccc3Br)cc2c1` registered an Activity in data set [1] of 4%. Moreover, the CLH in data set [2] came to 10.4 µL/min; in data set [3], 7.1 µL/min. The EC50 in data set [4] is 0.0094 µM. The fold change (FC) in data set [5] is 1.6.

In data set [1], `Cc1ccc(-c2cc3cc(CCC(=O)O)ccc3[nH]2)cc1` gave an Activity of 4%. The EC50 in data set [4] is more than 25 µM.

As to `O=C(O)CCc1ccc2[nH]c(-c3cccc(Cl)c3)cc2c1`, in data set [1], the Activity amounted to 101%. Moreover, the EC50 in data set [6] was 2.4 µM; in data set [4], 0.0378 µM. Moreover, the CLH in data set [2] is 11.3 µL/min; in data set [3], 4.3 µL/min. The fold change (FC) in data set [5] turned out to be 1.7.
